Our source for the Ki and inhibition values is ChEMBL document CHEMBL4602711, “Catching a Moving Target: Comparative Modeling of Flaviviral NS2B-NS3 Reveals Small Molecule Zika Protease Inhibitors” (ACS Med Chem Lett, 2020).

Assay [1] can be described thus: Inhibition of N-terminal His6-tagged DENV2 NS2B-NS3 protease using Boc-Gly-Lys-Arg-AMC33 as substrate measured for 600 secs by fluorescence based assay. Details: species or system dengue virus type 2. The method, boiled down: (§1)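 Ki values were obtained by fluorescence-based protease assays, only for ligands below the 50 μM inhibition cutoff. The commercially available racemic mixtures were tested.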

In assay [2] the target is Nonstructural protein 3 (Zika virus) (UniProt A0A024AXB9). In words: Inhibition of Zika virus NS2B-NS3 protease at <50 uM using Bz-Nle-Lys-Lys-Arg-AMC as substrate preincubated for 10 mins followed by substrate addition and measured for 70 secs by fluorophotometric analysis.
Assay [3] addresses Genome polyprotein (West Nile virus) (UniProt P06935). In words: Inhibition of C-terminal His6-tagged West Nile virus NS2B (52 to 96 residues)-G4SG4-NS3 (1 to 184 residues) expressed in Escherichia coli BL21(DE3) cells at <50 uM using Boc-Gly-Lys-Arg-AMC33 as substrate measured for 600 secs by fluorescence based assay.
The next assay concerns the target Genome polyprotein (West Nile virus, UniProt P06935). In words: Inhibition of C-terminal His6-tagged West Nile virus NS2B (52 to 96 residues)-G4SG4-NS3 (1 to 184 residues) expressed in Escherichia coli BL21(DE3) cells using Boc-Gly-Lys-Arg-AMC33 as substrate measured for 600 secs by fluorescence based assay. The method, boiled down: as §1
The test system of the next assay is dengue virus type 2. In words: Inhibition of N-terminal His6-tagged DENV2 NS2B-NS3 protease at<50 uM using Boc-Gly-Lys-Arg-AMC33 as substrate measured for 600 secs by fluorescence based assay.
A further assay has as its target Nonstructural protein 3 (Zika virus, UniProt A0A024AXB9). In words: Inhibition of Zika virus NS2B-NS3 protease using Bz-Nle-Lys-Lys-Arg-AMC as substrate preincubated for 10 mins followed by substrate addition and measured for 70 secs by fluorophotometric analysis. The method, boiled down:
as §1

Activity calls are given as the source filed them.

Chain of Genome polyprotein (West Nile virus) (P06935 whole entry, the tested form may be a part): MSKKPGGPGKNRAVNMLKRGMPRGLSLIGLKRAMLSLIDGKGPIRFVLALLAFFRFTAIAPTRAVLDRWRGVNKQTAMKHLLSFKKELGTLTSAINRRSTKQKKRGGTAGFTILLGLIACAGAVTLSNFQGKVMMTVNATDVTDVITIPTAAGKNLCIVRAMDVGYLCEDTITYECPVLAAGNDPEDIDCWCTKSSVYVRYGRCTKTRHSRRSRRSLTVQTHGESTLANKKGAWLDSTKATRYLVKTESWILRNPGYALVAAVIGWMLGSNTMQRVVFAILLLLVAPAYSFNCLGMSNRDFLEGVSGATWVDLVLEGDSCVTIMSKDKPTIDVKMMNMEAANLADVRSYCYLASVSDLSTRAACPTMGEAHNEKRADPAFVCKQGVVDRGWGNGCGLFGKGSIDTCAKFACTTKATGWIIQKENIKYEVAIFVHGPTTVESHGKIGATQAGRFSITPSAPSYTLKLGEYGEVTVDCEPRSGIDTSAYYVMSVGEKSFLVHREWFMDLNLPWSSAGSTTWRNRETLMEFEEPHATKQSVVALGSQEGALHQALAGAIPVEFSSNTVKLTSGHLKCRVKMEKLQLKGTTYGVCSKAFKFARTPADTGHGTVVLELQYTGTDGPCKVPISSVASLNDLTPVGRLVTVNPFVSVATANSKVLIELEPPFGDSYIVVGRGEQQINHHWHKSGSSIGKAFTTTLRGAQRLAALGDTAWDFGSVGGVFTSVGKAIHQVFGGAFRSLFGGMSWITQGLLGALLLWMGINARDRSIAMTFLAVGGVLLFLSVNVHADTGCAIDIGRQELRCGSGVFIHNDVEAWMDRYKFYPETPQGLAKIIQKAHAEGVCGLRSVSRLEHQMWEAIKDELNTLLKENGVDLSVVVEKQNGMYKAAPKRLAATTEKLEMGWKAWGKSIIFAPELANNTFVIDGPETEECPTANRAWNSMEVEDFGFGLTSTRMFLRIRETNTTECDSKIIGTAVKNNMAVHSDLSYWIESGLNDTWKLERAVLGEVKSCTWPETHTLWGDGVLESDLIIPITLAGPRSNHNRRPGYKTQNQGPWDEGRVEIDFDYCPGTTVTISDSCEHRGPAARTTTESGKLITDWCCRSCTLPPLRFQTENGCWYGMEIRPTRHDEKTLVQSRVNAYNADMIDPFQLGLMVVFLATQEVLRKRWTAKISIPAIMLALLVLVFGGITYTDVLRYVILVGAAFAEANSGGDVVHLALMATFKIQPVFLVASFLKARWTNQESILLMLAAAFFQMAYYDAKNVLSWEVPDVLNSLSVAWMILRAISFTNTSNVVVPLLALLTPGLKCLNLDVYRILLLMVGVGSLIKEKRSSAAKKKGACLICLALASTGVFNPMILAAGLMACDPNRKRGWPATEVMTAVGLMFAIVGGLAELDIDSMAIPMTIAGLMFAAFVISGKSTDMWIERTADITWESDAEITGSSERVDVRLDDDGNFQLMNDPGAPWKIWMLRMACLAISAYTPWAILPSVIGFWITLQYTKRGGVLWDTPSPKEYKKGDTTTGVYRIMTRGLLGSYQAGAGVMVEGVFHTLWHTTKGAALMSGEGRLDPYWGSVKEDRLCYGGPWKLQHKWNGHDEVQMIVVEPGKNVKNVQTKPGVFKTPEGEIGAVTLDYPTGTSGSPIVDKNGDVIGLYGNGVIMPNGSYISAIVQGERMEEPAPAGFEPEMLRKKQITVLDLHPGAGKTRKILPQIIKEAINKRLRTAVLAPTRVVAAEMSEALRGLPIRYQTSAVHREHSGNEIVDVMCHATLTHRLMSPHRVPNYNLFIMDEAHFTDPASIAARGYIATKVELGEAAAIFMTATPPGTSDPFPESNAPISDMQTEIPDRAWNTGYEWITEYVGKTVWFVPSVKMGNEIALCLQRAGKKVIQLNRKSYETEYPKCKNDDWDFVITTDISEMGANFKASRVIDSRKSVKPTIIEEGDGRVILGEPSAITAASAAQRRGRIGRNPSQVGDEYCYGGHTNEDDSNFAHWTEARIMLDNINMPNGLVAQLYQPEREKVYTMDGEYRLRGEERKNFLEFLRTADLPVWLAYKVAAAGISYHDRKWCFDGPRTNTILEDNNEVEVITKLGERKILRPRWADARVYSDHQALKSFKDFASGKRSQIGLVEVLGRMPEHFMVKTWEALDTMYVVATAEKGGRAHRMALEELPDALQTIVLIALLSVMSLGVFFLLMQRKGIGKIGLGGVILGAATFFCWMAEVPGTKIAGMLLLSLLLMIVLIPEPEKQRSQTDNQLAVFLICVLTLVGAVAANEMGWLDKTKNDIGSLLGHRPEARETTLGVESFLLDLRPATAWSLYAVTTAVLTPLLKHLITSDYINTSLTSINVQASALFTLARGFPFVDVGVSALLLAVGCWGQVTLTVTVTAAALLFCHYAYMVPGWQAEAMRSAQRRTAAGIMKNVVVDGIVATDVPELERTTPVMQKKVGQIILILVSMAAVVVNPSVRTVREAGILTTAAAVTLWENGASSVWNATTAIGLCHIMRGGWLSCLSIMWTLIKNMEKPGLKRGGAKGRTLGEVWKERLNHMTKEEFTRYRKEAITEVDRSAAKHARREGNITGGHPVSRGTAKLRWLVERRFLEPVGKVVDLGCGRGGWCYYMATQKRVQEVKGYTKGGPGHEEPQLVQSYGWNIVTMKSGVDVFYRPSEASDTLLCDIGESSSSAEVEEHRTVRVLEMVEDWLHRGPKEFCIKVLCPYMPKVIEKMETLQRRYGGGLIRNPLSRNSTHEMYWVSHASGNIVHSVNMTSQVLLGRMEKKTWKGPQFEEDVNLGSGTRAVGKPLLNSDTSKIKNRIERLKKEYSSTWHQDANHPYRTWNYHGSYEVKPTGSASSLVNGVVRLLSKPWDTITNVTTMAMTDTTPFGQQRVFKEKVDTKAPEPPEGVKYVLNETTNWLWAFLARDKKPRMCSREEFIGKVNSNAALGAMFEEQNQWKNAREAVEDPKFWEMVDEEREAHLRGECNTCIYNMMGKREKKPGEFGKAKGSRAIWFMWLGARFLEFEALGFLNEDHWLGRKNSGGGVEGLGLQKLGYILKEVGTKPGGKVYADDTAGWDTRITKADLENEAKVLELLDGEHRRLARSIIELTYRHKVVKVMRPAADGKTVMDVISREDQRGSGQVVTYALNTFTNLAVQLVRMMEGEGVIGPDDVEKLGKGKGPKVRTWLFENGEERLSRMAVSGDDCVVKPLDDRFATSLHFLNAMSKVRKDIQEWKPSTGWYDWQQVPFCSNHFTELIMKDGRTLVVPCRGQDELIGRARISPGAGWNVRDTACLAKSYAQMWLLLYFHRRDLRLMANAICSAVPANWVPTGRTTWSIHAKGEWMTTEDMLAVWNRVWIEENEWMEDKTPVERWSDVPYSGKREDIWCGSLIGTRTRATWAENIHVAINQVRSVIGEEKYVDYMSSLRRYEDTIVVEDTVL
Chain of Nonstructural protein 3 (Zika virus) (A0A024AXB9 as listed by the source): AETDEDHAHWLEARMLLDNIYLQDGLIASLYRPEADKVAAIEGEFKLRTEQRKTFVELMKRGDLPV
Chain of Nonstructural protein 3 (A0A024AXB9 whole entry): as the sequence (A0A024AXB9 as listed by the source) above
Chain of Genome polyprotein (P06935 1371-1501 limits assumed): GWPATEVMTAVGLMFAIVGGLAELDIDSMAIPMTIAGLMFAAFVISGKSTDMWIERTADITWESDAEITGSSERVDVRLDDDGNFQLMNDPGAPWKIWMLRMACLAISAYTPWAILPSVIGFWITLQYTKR
Chain of Genome polyprotein (P06935 1502-2120 limits assumed): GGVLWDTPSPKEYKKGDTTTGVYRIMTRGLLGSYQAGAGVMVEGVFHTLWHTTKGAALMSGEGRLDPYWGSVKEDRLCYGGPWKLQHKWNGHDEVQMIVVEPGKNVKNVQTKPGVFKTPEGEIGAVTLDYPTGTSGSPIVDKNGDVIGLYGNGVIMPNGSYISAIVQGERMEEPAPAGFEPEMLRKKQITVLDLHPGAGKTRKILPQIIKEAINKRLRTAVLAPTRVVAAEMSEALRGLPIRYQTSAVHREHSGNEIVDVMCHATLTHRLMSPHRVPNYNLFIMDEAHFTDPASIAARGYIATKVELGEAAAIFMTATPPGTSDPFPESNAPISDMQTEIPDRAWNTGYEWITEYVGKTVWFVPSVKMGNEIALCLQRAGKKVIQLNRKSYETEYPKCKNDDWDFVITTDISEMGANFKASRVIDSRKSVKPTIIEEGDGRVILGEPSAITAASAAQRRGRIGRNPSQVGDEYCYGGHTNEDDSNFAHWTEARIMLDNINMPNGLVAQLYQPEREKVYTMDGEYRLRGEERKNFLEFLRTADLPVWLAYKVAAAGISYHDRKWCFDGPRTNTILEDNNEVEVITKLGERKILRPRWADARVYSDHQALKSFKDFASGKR

`Cc1ccc(C(=O)NCC(O)CN2CCCC2)cc1OCCN` (stereo not given): the Ki in assay [1] stood at 0.09 µM; on Genome polyprotein, 25.5 µM; at Nonstructural protein 3 it was 2.3 µM. For the same molecule, the inhibition entry (in assay [2]; in assay [3]; in the assay with dengue virus type 2) was “Active” throughout.

As for `COc1cc(CN2CC(O)C2)ccc1OCC(O)CN1CCC(O)CC1` (stereo not given), the inhibition result in assay [2] and in assay [3] was “Active” in each case. Also, the Ki on Genome polyprotein is 7.4 µM; on Nonstructural protein 3 it was 11.5 µM.

Broadly, the Ki is a measure of affinity in units of concentration, obtained from inhibition or displacement. The low end stands for a stronger hold on the target, the high end for a looser hold on the target.
